In brackets after ≈: the same amount, converted by molar mass. Activity calls are given as the source filed them. The rule behind the calls is not given here.
Columns and labels:
Type in all cases: functional
Escherichia coli [1] = test: Antibacterial activity against Escherichia coli MC1061 after 16 to 18 hrs by microbroth dilution assay
Method in brief: (§1)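 CLSI microbroth dilution. Compound was two-fold serially diluted from a 64 μM starting concentration into wells holding ~5 × 10^4 CFU of the test strain. After 16–18 h incubation, the MIC was taken as the lowest concentration causing no visible turbidity.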

Bacillus cereus = test: Antibacterial activity against Bacillus cereus ATCC 4342 after 16 to 18 hrs by microbroth dilution assay
Method in brief: (§2)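 Broth microdilution following CLSI, in LB at 37 °C with aeration. Starting at 64 μM, two-fold serial dilutions were added to wells holding ~5 × 10^4 CFU. Turbidity was inspected after 16–18 h. The MIC was the lowest concentration that inhibited visible growth.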

Bacillus subtilis [2] = test: Antibacterial activity against Bacillus subtilis subsp. subtilis str. 168 after 16 to 18 hrs by microbroth dilution assay; method in brief: as §2
Bacillus subtilis [3] = test: Antibacterial activity against Bacillus subtilis ATCC 47096 after 16 to 18 hrs by microbroth dilution assay
Method in brief: (§3)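 Broth microdilution per CLSI in LB at 37 °C with aeration. Twofold serial dilutions from a starting concentration of 64 μM were added to wells holding ~5 × 10^4 CFU of the test strain. Turbidity was read after 16–18 h. MIC was taken as the lowest concentration with no visible growth.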

Bacillus thuringiensis = test: Antibacterial activity against Bacillus sp. Al Hakam after 16 to 18 hrs by microbroth dilution assay; method in brief: as §2
Enterococcus faecium = test: Antibacterial activity against Vancomycin-resistant Enterococcus faecium U503 after 16 to 18 hrs by microbroth dilution assay; method in brief: as §3
Staphylococcus aureus = test: Antibacterial activity against Methicillin-resistant Staphylococcus aureus USA300 after 16 to 18 hrs by microbroth dilution assay; method in brief: as §3
[4] = Antifungal activity against Saccharomyces cerevisiae after 16 to 18 hrs by microbroth dilution assay
Method in brief: (§4)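 Yeast grown in YPD at 30 °C with aeration. CLSI microdilution used two-fold dilutions from a 64 μM start and ~5 × 10^4 CFU per well. Visible turbidity was scored at 16–18 h. The MIC was the lowest concentration without visible growth.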

[5] = tested on: Mycolicibacterium smegmatis; test: Antibacterial activity against Mycobacterium smegmatis NRRL B-14616 after 16 to 18 hrs by microbroth dilution assay
Method in brief: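 Broth microdilution following CLSI, in LB with 0.05% Tween 80 at 37 °C with aeration. Two-fold serial dilutions started at 64 μM, with ~5 × 10^4 CFU per well. Wells were read by visible turbidity after 16–18 h. The MIC was the lowest concentration preventing visible growth.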

Escherichia coli [6] = test: Antibacterial activity against Escherichia coli DH5alpha after 16 to 18 hrs by microbroth dilution assay; conditions: DH5[alpha]; method in brief: as §1
Pseudomonas putida = test: Antibacterial activity against Pseudomonas putida KT2440 after 16 to 18 hrs by microbroth dilution assay; method in brief: as §1
Candida albicans = test: Antifungal activity against Candida albicans after 16 to 18 hrs by microbroth dilution assay
Method in brief: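 CLSI microbroth dilution in YPD at 30 °C with aeration. Two-fold serial dilutions started at 128 μM, with ~5 × 10^4 CFU per well. Turbidity was inspected after 16–18 h. The MIC was the lowest concentration inhibiting visible growth.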

Debaryomyces hansenii = test: Antifungal activity against Debaryomyces hansenii after 16 to 18 hrs by microbroth dilution assay; method in brief: as §4
[7] = Antifungal activity against Kluyveromyces lactis after 16 to 18 hrs by microbroth dilution assay; method in brief: as §4
[8] = Antifungal activity against Zygosaccharomyces rouxii after 40 to 42 hrs by microbroth dilution assay
Method in brief: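 CLSI microdilution in YPD at 30 °C with aeration. Two-fold serial dilutions started at 64 μM, with ~5 × 10^4 CFU per well. Incubation was extended to 40–42 h before turbidity inspection. The MIC was the lowest concentration inhibiting visible growth.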

Bacillus subtilis [9] = test: Bactericidal activity against Bacillus subtilis ATCC 47096 at 8 to 32 uM after 16 hrs
Method in brief: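 Mid-exponential cultures (OD600 0.4, diluted 1000-fold from stationary cultures into LB) were treated with vehicle (DMSO), 8, 16 or 32 μM at 37 °C. OD595 was read every 10 min for 16 h with shaking between reads. Values were normalized to 0.4 at t = 0 and averaged over three independent cultures.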

Bacillus subtilis [10] = test: Bactericidal activity against Bacillus subtilis ATCC 47096 after 16 hrs; conditions: ATCC 47096, 16 h, read-out: MBC=>99.9
Bacillus subtilis [11] = test: Antibacterial activity against Bacillus subtilis ATCC 47096 assessed as induction of membrane damage after 30 mins by propidium iodide staining based fluorescent microscopic analysis
Method in brief: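 Cells grown in LB at 37 °C to OD600 0.5 were resuspended in PBS pH 7.4 with DMSO vehicle, 8, 32 or 64 μM compound for 30 min at ~22 °C. Cells were then washed, stained with 10 μM propidium iodide for 15 min, immobilized in agarose, and imaged by confocal fluorescence and DIC microscopy.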

Bacillus subtilis [12] = test: Antibacterial activity against Bacillus subtilis ATCC 47096 assessed as induction of membrane depolarization after 30 mins by DiOC2(3) dye based flow cytometric analysis
Method in brief: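 Three independent LB cultures grown to OD600 0.5 were diluted into PBS containing DiOC2(3) with DMSO vehicle, 5 μM CCCP (positive control), or 0.1–1.0 μM compound. Cells were mixed 30 min at ~22 °C and analysed by flow cytometry. Red/green fluorescence ratio geometric means were normalized to vehicle.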

Bacillus subtilis [13] = test: Antibacterial activity against Bacillus subtilis P10A derived after 10 passage in presence of JBIR-100 after 16 to 18 hrs by microbroth dilution assay
Method in brief: (§5)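 Mutants were derived from B. subtilis ATCC 47096 in three independent cultures. Each was passaged 10 times every 24 h at 37 °C in LB, starting at 0.5× MIC and raised in 0.5× MIC steps. Isolates were restreaked three times on drug-free LB agar to confirm stability.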

Bacillus subtilis [14] = test: Antibacterial activity against Bacillus subtilis P10B derived after 10 passage in presence of JBIR-100 after 16 to 18 hrs by microbroth dilution assay; method in brief: as §5
Bacillus subtilis [15] = test: Antibacterial activity against Bacillus subtilis P10C derived after 10 passage in presence of JBIR-100 after 16 to 18 hrs by microbroth dilution assay; method in brief: as §5
Bacillus subtilis [16] = test: Antibacterial activity against Bacillus subtilis P10A derived after 10 passage in presence of JBIR-100 after 16 to 18 hrs by microbroth dilution assay relative to Bacillus subtilis ATCC 47096
Bacillus subtilis [17] = test: Antibacterial activity against Bacillus subtilis P10B derived after 10 passage in presence of JBIR-100 after 16 to 18 hrs by microbroth dilution assay relative to Bacillus subtilis ATCC 47096
Bacillus subtilis [18] = test: Antibacterial activity against Bacillus subtilis P10C derived after 10 passage in presence of JBIR-100 after 16 to 18 hrs by microbroth dilution assay relative to Bacillus subtilis ATCC 47096

| SMILES | MIC (Bacillus subtilis [3]) | MIC (Bacillus subtilis [13]) | MIC (Bacillus subtilis [14]) | MIC (Bacillus subtilis [15]) | fold change (FC) (Bacillus subtilis [16]) | fold change (FC) (Bacillus subtilis [17]) | fold change (FC) (Bacillus subtilis [18]) | also measured |
| --- | --- | --- | --- | --- | --- | --- | --- | --- |
| CO[C@H]1/C=C/C=C(\C)C[C@H](C)[C@H](O)[C@H](C)/C=C(C)/C=C(\C)C(=O)O[C@@H]1[C@@H](C)[C@@H](O)[C@H](C)[C@@]1(O)C[C@@H](OC(=O)/C=C/C(=O)O)[C@H](C)[C@@H](C(C)C)O1 | 8 µM (≈ 5.64 µg/mL) | 16 µM | 16 µM | 16 µM | – | – | – | MIC (Escherichia coli [1]): > 64 µM; MIC (Bacillus cereus): 4 µM (≈ 2.82 µg/mL); MIC (Bacillus subtilis [2]): 8 µM (≈ 5.64 µg/mL); MIC (Bacillus thuringiensis): 4 µM (≈ 2.82 µg/mL); MIC (Enterococcus faecium): 16 µM (≈ 11.3 µg/mL); MIC (Staphylococcus aureus): 4 µM (≈ 2.82 µg/mL); MIC [4]: > 64 µM; MIC [5]: > 64 µM; MIC (Escherichia coli [6]): > 64 µM; MIC (Pseudomonas putida): > 64 µM; MIC (Candida albicans): > 128 µM; MIC (Debaryomyces hansenii): 8 µM (≈ 5.64 µg/mL); MIC [7]: > 64 µM; MIC [8]: 32 µM (≈ 22.6 µg/mL); Activity (Bacillus subtilis [9]): Active; MBC (Bacillus subtilis [10]): 16 µM (≈ 11.3 µg/mL); Activity (Bacillus subtilis [11]): Dose-dependent effect; Activity (Bacillus subtilis [12]): Dose-dependent effect |
| CC1(C)S[C@@H]2[C@H](NC(=O)[C@H](N)c3ccccc3)C(=O)N2[C@H]1C(=O)O [AMPICILLIN] | 0.125 µM (≈ 0.0437 µg/mL) | 0.125 µM | 0.125 µM | 0.125 µM | – | – | – | – |
| O=C(N[C@H](CO)[C@H](O)c1ccc([N+](=O)[O-])cc1)C(Cl)Cl [CHLORAMPHENICOL] | 8 µM (≈ 2.59 µg/mL) | 4 µM | 8 µM | 8 µM | 2 | 2 | 2 | – |
| O=C(O)c1cn(C2CC2)c2cc(N3CCNCC3)c(F)cc2c1=O [CIPROFLOXACIN] | 0.125 µM (≈ 0.0414 µg/mL) | 0.125 µM | 0.125 µM | 0.125 µM | – | – | – | – |
| NC[C@H]1O[C@H](O[C@H]2[C@H](O)[C@@H](O[C@H]3O[C@H](CO)[C@@H](O)[C@H](N)[C@H]3O)[C@H](N)C[C@@H]2N)[C@H](O)[C@@H](O)[C@@H]1O [KANAMYCIN] | 256 µM (≈ 124 µg/mL) | 128 µM | 64 µM | 64 µM | 2 - 4 | 2 - 4 | 2 - 4 | – |
| CO[C@H]1/C=C/O[C@@]2(C)Oc3c(C)c(O)c4c(O)c(c(/C=N/N5CCN(C)CC5)c(O)c4c3C2=O)NC(=O)/C(C)=C\C=C\[C@H](C)[C@H](O)[C@@H](C)[C@@H](O)[C@@H](C)[C@H](OC(C)=O)[C@@H]1C [RIFAMPIN] | 0.0625 µM (≈ 0.0514 µg/mL) | 0.25 µM | 0.125 µM | 0.125 µM | 2 - 4 | 2 - 4 | 2 - 4 | – |
| Oc1cc(Cl)ccc1Oc1ccc(Cl)cc1Cl [TRICLOSAN] | 8 µM (≈ 2.32 µg/mL) | 8 µM | 8 µM | 8 µM | – | – | – | – |
| CN[C@H](CC(C)C)C(=O)N[C@H]1C(=O)N[C@@H](CC(N)=O)C(=O)N[C@H]2C(=O)N[C@H]3C(=O)N[C@H](C(=O)N[C@H](C(=O)O)c4cc(O)cc(O)c4-c4cc3ccc4O)[C@H](O)c3ccc(c(Cl)c3)Oc3cc2cc(c3O[C@@H]2O[C@H](CO)[C@@H](O)[C@H](O)[C@H]2O[C@H]2C[C@](C)(N)[C@H](O)[C@H](C)O2)Oc2ccc(cc2Cl)[C@H]1O [VANCOMYCIN] | 0.125 µM (≈ 0.181 µg/mL) | 0.125 µM | 0.0625 µM | 0.0625 µM | 2 | 2 | 2 | – |

From ChEMBL document CHEMBL3865782 (2016)
